Converted amounts (≈) assume the structure as drawn. The source made the active and inactive calls. The rule behind the calls is not given here.
Key:
Pseudomonas aeruginosa [1] = test: Inhibition of LasR-dependent quorum sensing activity in Pseudomonas aeruginosa harboring reporter plasmid lasB-GFP assessed as reduction in GFP expression up to 100 ug/ml measured every 15 mins for 14 hrs by fluorescence assay
Outline: (§1)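 P. aeruginosa lasB-gfp and rhlA-gfp reporters, grown 16 h at 37 °C with shaking, then diluted to OD450 0.1 in BT minimal medium (10% A10, 0.5% glucose, 0.5% Casamino Acids). No added signal molecule. Fluorescence at 485/535 nm and growth monitored every 15 min for 14 h at 34 °C. Concentrations up to 100 µg/ml.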

[2] = biological target: T1, HTH-type quorum-sensing regulator RhlR (Pseudomonas aeruginosa (strain ATCC 15692 / PAO1 / 1C / PRS 101 / LMG12228)) (UniProt P54292); test: Inhibition of RhlR-dependent quorum sensing activity in Pseudomonas aeruginosa harboring reporter plasmid rhlA-gfp assessed as reduction in GFP expression up to 100 ug/ml measured every 15 mins for 14 hrs by fluorescence assay; outline: as §1
T1 sequence (whole entry): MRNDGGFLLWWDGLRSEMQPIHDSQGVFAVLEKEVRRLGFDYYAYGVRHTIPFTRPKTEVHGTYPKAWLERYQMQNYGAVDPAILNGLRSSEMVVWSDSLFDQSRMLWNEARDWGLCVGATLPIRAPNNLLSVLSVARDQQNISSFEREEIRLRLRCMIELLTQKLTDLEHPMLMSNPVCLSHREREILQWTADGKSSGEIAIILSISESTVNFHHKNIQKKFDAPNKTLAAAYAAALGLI

Saccharomyces cerevisiae = test: Inhibition of yeast Pma1 at 100 uM preincubated for 30 mins by spectrophotometric method
Outline: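 Pma1 purified from Saccharomyces cerevisiae plasma membrane, 0.5 µg per reaction. Enzyme preincubated 30 min at room temperature with 100 µM compound. Reaction buffer: 5 mM ATP, 10 mM MgSO4, 50 mM KNO3, 5 mM NaN3, 3.5 mM molybdate, 20 mM MES-KOH pH 5.9. Run 30 min, then stopped with acidic molybdate/ascorbate/SDS. Released phosphate read at 860 nm after arsenite-citrate treatment (Baginski method).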

Escherichia coli [3] = test: Inhibition of LuxR-dependent quorum sensing activity in Escherichia coli harboring reporter plasmid LuxI-GFP assessed as reduction in 3-oxo-C6-HSL-induced GFP expression up to 100 ug/ml measured every 15 mins for 14 hrs by fluorescence assay
Outline: (§2)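 luxI-gfp E. coli reporter grown 16 h at 37 °C, shaking 180 rpm, then diluted to OD450 0.1 in BT minimal medium with 10% A10, 0.5% glucose and 0.5% Casamino Acids. 3-oxo-C6-HSL added at 10 nM final. Compounds run in triplicate as 2-fold dilutions from 100 μg/ml. GFP (ex 485/em 535) and OD450 read every 15 min for 14 h at 34 °C. IC50 taken from GFP curves.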

Escherichia coli [4] = test: Growth inhibition of Escherichia coli at 0.39 to 100 ug/ml; outline: as §2
[5] = Inhibition of LuxR-dependent quorum sensing activity in Escherichia coli harboring reporter plasmid LuxI-GFP assessed as reduction in 3-oxo-C6-HSL-induced GFP expression measured every 15 mins for 14 hrs by fluorescence assay; outline: as §2
[6] = Inhibition of quorum sensing system in Agrobacterium tumefaciens harboring traG-LacZ reporter fusion measured after 4 hrs by beta-galactosidase reporter gene assay
Pseudomonas aeruginosa [7] = test: Growth inhibition of Pseudomonas aeruginosa at >125 ug/ml
Pseudomonas aeruginosa [8] = test: Inhibition of LasR-dependent quorum sensing activity in Pseudomonas aeruginosa harboring reporter plasmid lasB-GFP assessed as reduction in GFP expression at >125 ug/ml measured every 15 mins for 14 hrs by fluorescence assay
Outline: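 P. aeruginosa lasB-gfp monitor: 16 h overnight culture (37 °C, 180 rpm) diluted to OD450 0.1 in BT minimal medium plus 10% A10, 0.5% glucose, 0.5% Casamino Acids. No signal molecule added. GFP at ex 485/em 535 nm with growth, every 15 min over 14 h at 34 °C. Triplicate, 2-fold dilutions from 1000 μg/ml.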

Escherichia coli [9] = test: Inhibition of LuxR-dependent quorum sensing activity in Escherichia coli harboring reporter plasmid LuxI-GFP assessed as reduction in 3-oxo-C6-HSL-induced GFP expression at 6.2 to 50 ug/ml measured every 15 mins for 14 hrs by fluorescence assay

Structure (SMILES)	inhibition (Pseudomonas aeruginosa [1])	inhibition [2]	inhibition (Saccharomyces cerevisiae)	inhibition (Escherichia coli [3])	growth inhibition (GI) (Escherichia coli [4])	IC50 [5]	IC50 [6]	growth inhibition (GI) (Pseudomonas aeruginosa [7])	inhibition (Pseudomonas aeruginosa [8])	inhibition (Escherichia coli [9])
COC(=O)c1ccc(-c2ccnc3cc(OC)ccc23)cn1	inactive	inactive	inactive							
COC(=O)c1ccc(-c2ccco2)cn1	inactive	inactive	inactive							
COC(=O)c1ccc(-c2ccc(C)s2)cn1	inactive	inactive	inactive							
O=C(O)c1ccc(-c2ccco2)cn1	inactive	inactive	inactive	Active	Toxic					
C=CCSS/C=C\C[S+]([O-])CC=C (stereo unspecified) [(Z)-Ajoene]						4 µg/mL (≈ 17.1 µM)				
CCOC(=O)c1ccc(CSCC)cn1	inactive	inactive	inactive							
Cc1ccc(-c2ccc(C(=O)O)nc2)s1	inactive	inactive	inactive							
COc1ccc2nccc(-c3ccc(C(=O)O)nc3)c2c1	inactive	inactive	inactive	inactive	Non-Toxic					
O=C(O)c1ccc(-c2nccs2)cn1	inactive	inactive	inactive	inactive	Non-Toxic					
Cn1cc2ccc(-c3ccc(C(=O)O)nc3)cc2n1	inactive	inactive	inactive							
O=[N+]([O-])c1cc[n+]([O-])cc1							171 µM			
O=C(O)c1ccc(Cc2ccccc2)cn1	inactive	inactive	inactive							
COC(=O)c1ccc(OCC2CC2)cn1	inactive	inactive	inactive		Non-Toxic	14 µg/mL (≈ 67.6 µM)				
Cc1cc(-c2ccc(C(=O)O)nc2)c2ccccc2n1	inactive	inactive	inactive	inactive	Non-Toxic					
COC(=O)c1ccc(-c2ccnc3ccc(OC)cc23)cn1	inactive	inactive	inactive							
Cc1ccc(-c2ccc(C(=O)O)nc2)cc1	inactive	inactive	inactive							
COC(=O)c1ccc(-c2cc(C)nc3ccccc23)cn1	inactive	inactive	inactive							
COC(=O)c1ccc(Br)cn1	inactive	inactive	inactive	inactive				Non-Toxic	Active	
O=C(O)c1ccc(Br)cn1	inactive	inactive	inactive							
CCOC(=O)c1ccc(-c2ccccc2)cn1	inactive	inactive	inactive		Non-Toxic	12 µg/mL (≈ 52.8 µM)				
O=C(O)c1ccc(OCC2CC2)cn1	inactive	inactive	inactive	Active	Toxic					

Structure (SMILES)	inhibition (Pseudomonas aeruginosa [1])	inhibition [2]	inhibition (Saccharomyces cerevisiae)	inhibition (Escherichia coli [3])	growth inhibition (GI) (Escherichia coli [4])	IC50 [5]	IC50 [6]	growth inhibition (GI) (Pseudomonas aeruginosa [7])	inhibition (Pseudomonas aeruginosa [8])	inhibition (Escherichia coli [9])
COC(=O)c1ccc(OCC(=O)Nc2ccccc2)cn1	inactive	inactive	inactive		Non-Toxic	64 µg/mL (≈ 224 µM)				
CCOC(=O)c1ccc(-c2cccc3ccccc23)cn1	inactive	inactive	inactive							
CCOC(=O)c1ccc(-c2ccc(C)cc2)cn1	inactive	inactive	inactive							
CCCCc1ccc(C(=O)OCC)nc1	inactive	inactive	inactive		Non-Toxic	55 µg/mL (≈ 265 µM)				Active
COC(=O)c1ccc(-c2cccc(OC)n2)cn1	inactive	inactive	inactive		Non-Toxic	95 µg/mL (≈ 389 µM)				
COC(=O)c1ccc(Cc2ccccc2)cn1	inactive	inactive	inactive							
O=C(O)c1ccc(-c2ccnc3ccccc23)cn1	inactive	inactive	inactive							
O=C(O)c1ccc(-c2cccc3ccccc23)cn1	inactive	inactive	inactive							
CCCOc1ccc(C(=O)OC)nc1	inactive	inactive	inactive		Non-Toxic					
COC(=O)c1ccc(-c2ccc3cn(C)nc3c2)cn1	inactive	inactive	inactive							
CCCOc1ccc(C(=O)O)nc1	inactive	inactive	inactive	Active	Toxic					
O=C(COc1ccc(C(=O)O)nc1)Nc1ccccc1	inactive	inactive	inactive	inactive	Non-Toxic					
COc1cccc(-c2ccc(C(=O)O)nc2)n1	inactive	inactive	inactive							
CCCNC(=O)c1ccc(NCCC)cn1	inactive	inactive	inactive							
O=C(O)COc1ccc(C(=O)O)nc1	inactive	inactive	inactive	inactive						
COC(=O)c1ccc(-c2nccs2)cn1	inactive	inactive	inactive							
CCOC(=O)c1ccc(Br)cn1	inactive	inactive	inactive							
O=C(O)c1ccc(-c2ccccc2)cn1	inactive	inactive	inactive							
COC(=O)c1ccc(-c2ccnc3ccccc23)cn1	inactive	inactive	inactive	inactive	Non-Toxic					
COc1ccc2c(-c3ccc(C(=O)O)nc3)ccnc2c1	inactive	inactive	inactive							
